Experimental data as given in publication PMC6379856 (ACS Chemical Biology, 2019).

Experiments:
[1] = tested on: endogenously expressed serine hydrolases in mouse brain; assay: Competitive gel-based ABPP in mouse brain proteomes with FP-TAMRA and MB064; format: biochemical
Summary of the method: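 Mouse brain membrane and cytosol proteomes were treated with DMSO or test compound at 10 µM. Each was then labelled with MB064 or FP-TAMRA and resolved by SDS-PAGE with fluorescent scanning. Coomassie staining served as the protein loading control.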

PLA2G16 [2] = target: T1, PLA2G16 (Homo sapiens, UniProt P53816); assay: PC-A2 fluorescent substrate assay; format: biochemical
T1 sequence (P53816 1-162): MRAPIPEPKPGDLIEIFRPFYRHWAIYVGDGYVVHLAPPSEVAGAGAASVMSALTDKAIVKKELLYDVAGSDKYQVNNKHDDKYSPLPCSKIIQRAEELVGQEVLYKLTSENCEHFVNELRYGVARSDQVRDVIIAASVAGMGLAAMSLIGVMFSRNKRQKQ
Summary of the method: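 HEK293T cells overexpressing human PLA2G16 supplied the cytosol proteome used as enzyme source. Test compound was tested over a concentration range in the fluorescent PC-A2 phospholipid substrate assay. Dose–response curves were generated (n = 3).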

[3] = tested on: U2OS cells transfected with human PLA2G16; format: cell-based; settings: 10 μM, 4 or 8 h, serum-free, in situ
Summary of the method: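 U2OS cells transfected with human PLA2G16 were exposed in situ, under serum-free conditions, to DMSO vehicle or test compound at 10 µM for 4 or 8 h. Arachidonic acid levels were then measured. Significance was assessed by Student's t-test.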

[4] = tested on: other proteins in brown and white adipose tissue; format: biochemical, mouse; settings: 10 μM, probe MB064
Summary of the method: (§1)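 Cytosol proteomes from freshly isolated mouse white and brown adipose tissue were preincubated with test compound (10 µM) or DMSO. They were then labelled with probe MB064, resolved by SDS-PAGE and fluorescence-scanned. The gels were Western blotted with an anti-PLA2G16 antibody to locate native PLA2G16.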

HepG2 cells = assay: Oleic acid-induced lipid droplet formation; format: cell-based, human; settings: 10 μM, 24 h, oleic acid 100 μM
Summary of the method: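 HepG2 cells were given oleic acid (100 µM, 24 h) to induce steatosis and treated in situ with test compound (10 µM, 24 h). Lipid droplets were stained with Adipored. Significance was assessed by Student's t-test.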

endogenous PLA2G16 = target: T2, endogenous PLA2G16 (Mus musculus, UniProt Q8R3U1); assay: Competitive ABPP with MB064 in cytosol proteome of mouse WAT and BAT; format: biochemical; settings: 10 μM
T2 sequence (Q8R3U1 1-162): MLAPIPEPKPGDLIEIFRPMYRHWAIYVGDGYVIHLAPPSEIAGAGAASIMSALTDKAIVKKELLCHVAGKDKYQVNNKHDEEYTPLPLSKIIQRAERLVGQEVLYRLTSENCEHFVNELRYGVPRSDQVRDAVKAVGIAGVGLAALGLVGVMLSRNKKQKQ
Summary of the method: as §1

RARRES3 = target: T3, RARRES3 (Homo sapiens, UniProt Q9UL19); assay: Competitive ABPP with probe MB064, cytosol proteome of transfected HEK293T cells; format: biochemical
T3 sequence (Q9UL19 1-164): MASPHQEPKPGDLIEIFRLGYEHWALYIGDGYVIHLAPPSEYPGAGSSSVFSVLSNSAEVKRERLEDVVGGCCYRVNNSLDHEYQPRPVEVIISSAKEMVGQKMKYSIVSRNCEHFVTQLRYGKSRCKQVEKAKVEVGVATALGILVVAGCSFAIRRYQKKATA

iNAT = target: T4, iNAT (Homo sapiens, UniProt Q96KN8); assay: as above; format: biochemical
T4 sequence (Q96KN8 1-279): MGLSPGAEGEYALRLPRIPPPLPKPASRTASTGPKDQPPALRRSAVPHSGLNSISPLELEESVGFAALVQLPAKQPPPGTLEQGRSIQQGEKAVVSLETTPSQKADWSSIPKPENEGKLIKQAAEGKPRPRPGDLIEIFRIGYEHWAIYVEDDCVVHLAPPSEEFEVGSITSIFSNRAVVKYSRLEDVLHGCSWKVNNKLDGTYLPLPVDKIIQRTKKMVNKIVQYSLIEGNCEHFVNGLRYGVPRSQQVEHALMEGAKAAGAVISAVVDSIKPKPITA

PLA2G16 [5] = target: T1, PLA2G16; assay: as above; format: biochemical

| Compound | selectivity over brain serine hydrolases ([1]; gel-based ABPP assay (Figure S7)) | Ki (PLA2G16 [2]) [nM] | PLA2G16-induced increase in arachidonic acid [3] | labeling of other proteins in brown and white adipose tissue [4] | lipid droplet formation induced by oleic acid (HepG2 cells) | labeling of native PLA2G16 by MB064 (endogenous PLA2G16) | IC50 (RARRES3) [nM] | IC50 (iNAT) [nM] | increase in potency compared to compound 1 in the ABPP-assay (PLA2G16 [5]; PLA2G16) [fold] | labeling of proteins in mouse brain targeted by FP-TAMRA or MB064 ([1]; 10 μM, mouse brain membrane and cytosol proteome) | PLA2G16 labeling by MB064 (library screen) (PLA2G16 [5]; inhibitor at 10 μM, competitive ABPP) |
| --- | --- | --- | --- | --- | --- | --- | --- | --- | --- | --- | --- |
| O=C(CCCc1ccccc1)C(=O)NCCc1ccc(Oc2ccc(C(F)(F)F)cn2)cc1 [LEI110, 2-oxo-5-phenyl-N-(4-((5-(trifluoromethyl)pyridin-2-yl)oxy)-phenethyl)pentanamide] | selective | 20 | almost completely abolished | not affected | reduction in lipid droplet formation | completely abolished | 158 | 25.1 | 10 |  |  |
| O=C(CCc1ccc(Cl)cc1)C(=O)NCCc1ccccc1 [Compound 1, 4-(4-chlorophenyl)-2-oxo-N-phenethylbutan-amide] |  |  |  | not affected |  | completely abolished | 631 |  |  | did not reduce the labeling of any proteins | almost completely abolished |
